Active and inactive are the calls of the source. The rule behind the calls is not given here. Non-standard residues stand in square brackets, D forms with d. Residues, ends and D or L forms follow the SMILES beside them. *: point of attachment. Lys(thiomyristoyl) = CCCCCCCCCCCCCC(=S)NCCCC[C@H](N)C(=O)O; X3 = CN(C)c1ccc(/N=N/c2ccc(CCC(=O)*)cc2)cc1; X4 = CN(C)c1ccc(/N=N/c2ccc(CC(=O)*)cc2)cc1; X2 = CN(C)c1ccc(/N=N/c2ccc(C(=O)*)cc2)cc1; X1 = O=C(Cc1ccc(/N=N/c2ccc(O)cc2)cc1)*

As a reminder, the inhibition is the drop in the measured response relative to a control, in per cent.

For experiment [1], the target named is T1, NAD-dependent protein deacetylase sirtuin-3, mitochondrial (Homo sapiens) (UniProt Q9NTG7).
T1 sequence (whole entry): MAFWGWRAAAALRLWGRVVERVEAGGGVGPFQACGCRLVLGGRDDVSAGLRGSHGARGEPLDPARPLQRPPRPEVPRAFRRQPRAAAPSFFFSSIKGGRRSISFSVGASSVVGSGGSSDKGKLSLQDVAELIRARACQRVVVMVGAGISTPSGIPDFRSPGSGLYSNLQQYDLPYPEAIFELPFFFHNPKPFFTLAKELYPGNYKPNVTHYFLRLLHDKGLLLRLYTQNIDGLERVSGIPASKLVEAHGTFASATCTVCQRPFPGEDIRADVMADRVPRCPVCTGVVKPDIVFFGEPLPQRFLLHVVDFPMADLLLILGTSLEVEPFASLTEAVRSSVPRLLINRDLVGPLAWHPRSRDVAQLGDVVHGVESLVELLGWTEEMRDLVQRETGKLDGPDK
The experiment can be described thus: Inhibition of recombinant human SIRT3 (118 to 399 residues) demyristoylase activity expressed in Escherichia coli at 1 uM using p53(Myr)-AMC as substrate measured after 3 hrs in presence of NAD+ and trypsin by fluorescence assay relative to control. An outline of the steps:
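SIRT3 at 120 nM with 50 μM p53(Myr)-AMC and 500 μM NAD⁺ in Tris-HCl pH 8.0/NaCl/DTT/Triton buffer, 0.5% DMSO, 3 h at room temperature. Trypsin (100 nM) plus nicotinamide (1 mM) then added. Fluorescence Ex 355/Em 460 nm every 5 min for 20 min at 37 °C. n = 3.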

The target of experiment [2] is T2, NAD-dependent protein deacetylase sirtuin-2 (Homo sapiens) (UniProt Q8IXJ6).
T2 sequence (whole entry): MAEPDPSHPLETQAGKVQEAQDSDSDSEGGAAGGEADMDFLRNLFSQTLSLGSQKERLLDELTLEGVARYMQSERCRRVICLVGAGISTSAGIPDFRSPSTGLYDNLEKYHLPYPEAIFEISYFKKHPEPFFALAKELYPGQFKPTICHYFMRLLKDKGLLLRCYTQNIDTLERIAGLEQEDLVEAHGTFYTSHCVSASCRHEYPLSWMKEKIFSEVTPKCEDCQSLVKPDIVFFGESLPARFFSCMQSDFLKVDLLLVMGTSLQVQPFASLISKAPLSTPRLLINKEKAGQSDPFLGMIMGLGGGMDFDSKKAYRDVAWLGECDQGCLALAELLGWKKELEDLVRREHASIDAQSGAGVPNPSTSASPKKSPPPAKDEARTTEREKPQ
Kind of experiment: Inhibition of recombinant human SIRT2 demyristoylase activity at 1 uM using p53(Myr)-AMC as substrate measured after 3 hrs in presence of NAD+ and trypsin by fluorescence assay relative to control.

Experiment [3] has as its target T2, NAD-dependent protein deacetylase sirtuin-2 (Homo sapiens). The experiment can be described thus: Inhibition of recombinant human SIRT2 defatty-acylase activity at 2 uM using SFP3 as substrate measured at 5 mins interval for 60 mins in presence of NAD+ by fluorescence assay relative to control.
Experiment [4] shares this target. Kind of experiment: Inhibition of recombinant human SIRT2 deacylation activity at 1 uM using Fluor de Lys Sirt2 as substrate measured at 5 mins interval for 30 mins in presence of NAD+ by fluorescence assay relative to control.
Experiment [5] has as its target T3, NAD-dependent protein deacetylase sirtuin-1 (Homo sapiens) (UniProt Q96EB6).
T3 sequence (whole entry): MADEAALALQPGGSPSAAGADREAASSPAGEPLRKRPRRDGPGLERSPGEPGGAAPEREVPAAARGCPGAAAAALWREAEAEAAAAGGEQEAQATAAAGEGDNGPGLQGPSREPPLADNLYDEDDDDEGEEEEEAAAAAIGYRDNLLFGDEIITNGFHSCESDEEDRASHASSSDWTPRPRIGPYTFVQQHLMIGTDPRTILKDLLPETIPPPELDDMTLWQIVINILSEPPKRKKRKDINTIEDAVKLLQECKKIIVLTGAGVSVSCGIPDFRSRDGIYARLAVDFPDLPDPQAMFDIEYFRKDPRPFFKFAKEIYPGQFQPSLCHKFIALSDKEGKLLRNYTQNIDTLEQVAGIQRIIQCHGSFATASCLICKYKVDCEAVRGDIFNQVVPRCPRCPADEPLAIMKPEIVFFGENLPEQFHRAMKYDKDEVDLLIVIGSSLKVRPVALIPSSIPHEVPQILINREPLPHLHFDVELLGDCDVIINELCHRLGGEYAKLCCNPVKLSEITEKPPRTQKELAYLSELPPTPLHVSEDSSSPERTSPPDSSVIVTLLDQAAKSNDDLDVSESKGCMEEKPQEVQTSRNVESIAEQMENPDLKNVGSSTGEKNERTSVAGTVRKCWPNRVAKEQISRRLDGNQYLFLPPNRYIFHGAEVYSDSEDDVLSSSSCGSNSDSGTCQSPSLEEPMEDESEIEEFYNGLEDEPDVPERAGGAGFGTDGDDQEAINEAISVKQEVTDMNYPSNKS
Kind of experiment: Inhibition of recombinant human C-terminal His6-tagged SIRT1 (Met1 to Ser747 residues) defatty-acylase activity expressed in Escherichia coli at 2 uM using SFP3 as substrate measured at 5 mins interval for 60 mins in presence of NAD+ by fluorescence assay relative to control.

Experiment [6] concerns the target T3, NAD-dependent protein deacetylase sirtuin-1 (Homo sapiens). The experiment can be described thus: Inhibition of recombinant human C-terminal His6-tagged SIRT1 (Met1 to Ser747 residues) demyristoylase activity expressed in Escherichia coli at 1 uM using p53(Myr)-AMC as substrate measured after 3 hrs in presence of NAD+ and trypsin by fluorescence assay relative to control. The method, boiled down: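 SIRT1 at 14 nM final with 50 μM p53(Myr)-AMC and 500 μM NAD⁺ in Tris-HCl pH 8.0/NaCl/DTT/Triton buffer, 0.5% DMSO, 3 h at room temperature. Trypsin (100 nM final) plus nicotinamide (1 mM final) then added. Fluorescence Ex 355/Em 460 nm read every 5 min for 20 min at 37 °C. n = 3.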

Experiment [7] concerns the target T1, NAD-dependent protein deacetylase sirtuin-3, mitochondrial (Homo sapiens). Kind of experiment: Inhibition of recombinant human SIRT3 (118 to 399 residues) defatty-acylase activity expressed in Escherichia coli at 2 uM using SFP3 as substrate measured at 5 mins interval for 60 mins in presence of NAD+ by fluorescence assay relative to control. The method, boiled down:
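SIRT3 at 60 nM final with 2.5 μM SFP3 and 500 μM NAD⁺ in Tris-HCl pH 8.0, 150 mM NaCl, 1 mM DTT, 0.05% Triton X-100. Final DMSO 0.2%, or 0.5% for AGK2/NAM. Fluorescence Ex 485/Em 535 nm every 5 min for 60 min at 37 °C. n = 3.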

The target in experiment [8] is NAD-dependent protein deacylase sirtuin-6 (Homo sapiens) (UniProt Q8N6T7). Kind of experiment: Inhibition of recombinant human N-terminal polyhis-tagged SIRT6 (1 to 355 residues) defatty-acylase activity expressed in Escherichia coli at 2 uM using SFP3 as substrate measured at 5 mins interval for 60 mins in presence of NAD+ by fluorescence assay relative to control.

The target of experiment [9] is T2, NAD-dependent protein deacetylase sirtuin-2 (Homo sapiens). Kind of experiment: Inhibition of recombinant human SIRT2 defatty-acylase activity using SFP3 as substrate measured at 5 mins interval for 60 mins in presence of NAD+ by fluorescence assay.
Experiment [10] has the same target. The experiment can be described thus: Inhibition of recombinant human SIRT2 demyristoylase activity using H4K16-Myr as substrate measured after 2 hrs in presence of NAD+ by HPLC analysis. The method, boiled down: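 H4K16-Myr at 100 μM with 500 μM NAD⁺ and 175 nM SIRT2 in Tris-HCl pH 8.0/NaCl/Triton buffer without DTT, 0.5% DMSO, 2 h at 37 °C. Inhibitors at 0.1–10 μM; AGK2 at 50 μM, NAM at 500 μM. Stopped with HCl/MeOH. Demyristoylated H4K16 product measured by HPLC at 280 nm. Percent inhibition, n = 3.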

The target is the same in experiment [11]. Kind of experiment: Non-competitive inhibition of recombinant human SIRT2 defatty-acylase activity at 15 to 30 nM using SFP3 as substrate measured at 1 min interval for 30 mins in presence of varying levels of NAD+ by Michaelis-Menten plot analysis.
Experiment [12] shares this target. Kind of experiment: Inhibition of recombinant human SIRT2 deacylation activity using H4K16-Ac as substrate measured after 30 mins in presence of NAD+ by HPLC analysis. An outline of the steps:
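H4K16-Ac peptide at 100 μM with 500 μM NAD⁺ and 175 nM SIRT2 in Tris-HCl pH 8.0/NaCl/Triton buffer lacking DTT, 0.5% DMSO, 30 min at 37 °C. Inhibitors at 0.01–10 μM. Stopped with HCl in MeOH. Deacetylated product quantified by reversed-phase HPLC at 280 nm.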

Another experiment deals with HeLa. The experiment can be described thus: Cytotoxicity against human HeLa cells assessed as reduction in cell viability at 50 uM measured after 72 hrs by CCK8 assay. The experiment is classed as functional, cell-based. An outline of the steps: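 HeLa cells, 1.0 × 10⁴ per well on PLL-coated plates, grown overnight in DMEM with 10% FBS and penicillin/streptomycin, 37 °C, 5% CO₂. Compounds added in DMEM (2% DMSO stock), range 1.56–50 μM final, for 72 h. CCK-8 reagent then 2 h at 37 °C, absorbance read at 450 nm. DMSO control.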
(Tetrazolium dyes change colour on reduction, which living cells bring about.)

The target of experiment [13] is T2, NAD-dependent protein deacetylase sirtuin-2 (Homo sapiens). The experiment can be described thus: Time-dependent inhibition of recombinant human SIRT2 defatty-acylase activity at 62.5 to 1000 nM using SFP3 as substrate measured at 5 mins interval for 60 mins in presence of NAD+ by fluorescence assay.
The target is the same in experiment [14]. Kind of experiment: Time-dependent inhibition of recombinant human SIRT2 defatty-acylase activity at 15.6 to 250 nM using SFP3 as substrate measured at 5 mins interval for 60 mins in presence of NAD+ by fluorescence assay.

Chain of NAD-dependent protein deacylase sirtuin-6 (Homo sapiens) (Q8N6T7 whole entry, the tested form may be a part): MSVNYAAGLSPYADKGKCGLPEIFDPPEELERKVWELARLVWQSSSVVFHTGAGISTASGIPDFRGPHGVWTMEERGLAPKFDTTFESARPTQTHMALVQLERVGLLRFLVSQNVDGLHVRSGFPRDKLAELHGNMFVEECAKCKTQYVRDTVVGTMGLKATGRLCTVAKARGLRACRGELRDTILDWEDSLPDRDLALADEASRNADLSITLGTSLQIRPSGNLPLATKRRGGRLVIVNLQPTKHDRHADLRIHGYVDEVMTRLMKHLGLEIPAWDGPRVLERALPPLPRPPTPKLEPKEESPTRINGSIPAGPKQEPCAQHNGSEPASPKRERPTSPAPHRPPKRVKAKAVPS

`CCCCCCCCCCCCCC(=O)NCCCC[C@H](NC(=O)OCc1ccccc1)C(=O)Nc1ccccc1`: the inhibition in experiment [1] was 1.7%; in experiment [2], 5.2%; in experiment [3], 2.8%; in [4] it was 42%; in experiment [5], -0.59%; in experiment [6], 1.7%. For the same compound, the inhibition in [7] was -2.3%; in experiment [8], -3.5%.

`O=C(Cc1ccc(/N=N/c2ccccc2)cc1)NCCCC[C@H](NC(=O)OCC1c2ccccc2-c2ccccc21)C(=O)O`: the inhibition result in [9] is “inactive”.

For `CC[C@H](C)[C@H](NC(=O)[C@H](CCCNC(=N)N)NC(C)=O)C(=O)N[C@@H](CCCCNC(=O)Cc1ccc(/N=N/c2ccc(O)cc2)cc1)C(=O)N[C@@H](CCCNC(=N)N)C(=O)N[C@@H](Cc1ccc(O)cc1)C(N)=O` (Ac-RIK(X1)RY-NH2), the results for the inhibition entry in experiment [10], in experiment [12] and in experiment [8] were “Dose-dependent effect”, “Dose-dependent effect” and 43%, respectively. Besides, the inhibition result in experiment [11] was “Active”. Moreover, the outcome in the experiment with HeLa was inactive.

On to `CC[C@H](C)[C@H](NC(=O)[C@H](CCCNC(=N)N)NC(C)=O)C(=O)N[C@@H](CCCCNC(=O)c1ccc(/N=N/c2ccc(N(C)C)cc2)cc1)C(=O)N[C@@H](CCCNC(=N)N)C(=O)N[C@@H](Cc1ccc(O)cc1)C(N)=O` (Ac-RIK(X2)RY-NH2), for which the inhibition in experiment [1] is 34%; in experiment [5], 22%; in experiment [6], 42%; in experiment [8], 13%. Besides, in [13], the TDI result is “inactive”.

In the case of `CC[C@H](C)[C@H](NC(=O)[C@H](CCCNC(=N)N)NC(C)=O)C(=O)N[C@@H](CCCCNC(=O)CCc1ccc(/N=N/c2ccc(N(C)C)cc2)cc1)C(=O)N[C@@H](CCCNC(=N)N)C(=O)N[C@@H](Cc1ccc(O)cc1)C(N)=O` (Ac-RIK(X3)RY-NH2), the inhibition in experiment [1] turned out to be 11%; in experiment [2], 23%; in [6], 42%; in experiment [8], 13%. For the same compound, the TDI entry in [13] was “inactive”.

`CC[C@H](C)[C@H](NC(=O)[C@H](CCCNC(=N)N)NC(C)=O)C(=O)N[C@@H](CCCCNC(=O)Cc1ccc(/N=N/c2ccc(N(C)C)cc2)cc1)C(=O)N[C@@H](CCCNC(=N)N)C(=O)N[C@@H](Cc1ccc(O)cc1)C(N)=O` (Ac-RIK(X4)RY-NH2): in experiment [14], the TDI result is “Active”. Moreover, the inhibition in experiment [8] amounted to 40%.

For the compound `CCCCCCCCCCCCCC(=S)NCCCC[C@H](NC(=O)[C@@H](NC(=O)[C@H](CCCNC(=N)N)NC(C)=O)[C@@H](C)CC)C(=O)N[C@@H](CCCNC(=N)N)C(=O)N[C@@H](Cc1ccc(O)cc1)C(N)=O` (Ac-RI[Lys(thiomyristoyl)]RY-NH2), the inhibition entry in experiment [10] and in experiment [12] was “Dose-dependent effect” in each case. In addition, the inhibition result in [11] is “Active”. In addition, in the experiment with HeLa, the result was inactive.
